From PubChem BioAssay
Rows were chosen to be rich in hits. Some 3.2% of all compounds tested hit in one or more screens of this group.
rCAG RNA binder: binds r(CAG) RNA repeats | inhibition, % at 3 µM | 370,000 compounds, 1.3% hits | AID 651821 | r(CAG) RNA repeat, TO-PRO-1 dye displacement fluorescence;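 active = inhibition above the plate cutoff, the mean of all test compounds on that plate plus 3 SD, cut at about 35% in these data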;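 also: 0% = DMSO alone and 100% = 100 µM mitoxantrone as full dye displacement; higher means more dye released from RNA so lower well fluorescence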
DAGLB inhibitor: diacylglycerol lipase beta (human) inhibition; Q8NCG7; HEK293T DAGLB membrane lysate, EnzChek fluorogenic substrate; inhibition, % at 5.17 µM; 340,000 compounds, 0.059% hits; in the data active = inhibition above about 34%;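 also: 0% = enzyme with vehicle and 100% = wells lacking enzyme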
HTRA1 inhibitor: HTRA1 (human) protease inhibition; inhibition, % at 5.96 µM; recombinant HTRA1, FP-rhodamine activity-based probe, fluorescence polarization; Q92743; 340,000 compounds, 0.5% hits; in the data active = inhibition above about 36%;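 also: 0% = enzyme with DMSO and 100% = wells lacking enzyme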
PRMT1 inh: inhibitors of human PRMT1 | Q99873 | recombinant PRMT1, activity-based probe fluorescence polarization | inhibition, % at 2.79 µM | 370,000 compounds, 1.3% hits | AID 652257;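 active = inhibition above about 21% made by adding two undisclosed values, limit read from the data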
Target sequence (Q99873 whole entry, looked up): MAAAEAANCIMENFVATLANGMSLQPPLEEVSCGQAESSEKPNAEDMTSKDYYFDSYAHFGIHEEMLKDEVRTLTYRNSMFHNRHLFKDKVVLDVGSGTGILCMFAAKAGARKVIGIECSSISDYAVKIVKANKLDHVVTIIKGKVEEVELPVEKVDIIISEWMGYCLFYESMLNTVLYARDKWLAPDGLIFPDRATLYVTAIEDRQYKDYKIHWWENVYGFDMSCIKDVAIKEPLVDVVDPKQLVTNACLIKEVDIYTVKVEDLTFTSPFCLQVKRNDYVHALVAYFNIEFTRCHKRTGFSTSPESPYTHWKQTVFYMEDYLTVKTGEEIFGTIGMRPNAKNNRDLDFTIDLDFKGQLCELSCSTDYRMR
LEDGF integ inh: blocks HIV-1 LEDGF/p75-dependent DNA integration; TR-FRET IN-LEDGF/p75 DNA integration, Eu/Cy5; inhibition, % at 3.7 µM; 370,000 compounds, 0.64% hits;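 active = inhibition above the screen-wide mean plus 3 SD, cut at about 13% in these data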;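 also: signal is the Cy5 over europium emission ratio at 671 and 618 nm; 0% = plate median of compound wells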
ABHD4 inh: inhibits mouse alpha/beta hydrolase domain 4; 370,000 compounds, 0.54% hits; Q8VD66; inhibition, % at 8.92 µM; purified mABHD4, FP-Rh probe fluorescence polarization;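 active = inhibition exceeding the mean over every tested compound plus 3 SD, cut at about 30% in these data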;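 also: 0% = plate median of compound wells and 100% = S159A mutant with DMSO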
Target sequence (Q8VD66 whole entry, looked up, the tested form may be a part): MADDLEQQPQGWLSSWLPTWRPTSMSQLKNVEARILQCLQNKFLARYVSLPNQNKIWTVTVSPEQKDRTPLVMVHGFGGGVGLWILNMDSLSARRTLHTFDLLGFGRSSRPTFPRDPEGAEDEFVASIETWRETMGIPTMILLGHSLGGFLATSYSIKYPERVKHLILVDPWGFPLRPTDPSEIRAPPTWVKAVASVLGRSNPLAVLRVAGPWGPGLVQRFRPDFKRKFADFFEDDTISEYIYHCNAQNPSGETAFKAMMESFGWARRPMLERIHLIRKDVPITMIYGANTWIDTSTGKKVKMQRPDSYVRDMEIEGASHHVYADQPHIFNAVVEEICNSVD
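Test system: mABHD4 protein; Read-out basis: % inhibition; Incubation: 45 min + 60 min at 25 °C; Repeats: single replicate; Technique: fluorescence polarization with parallel and perpendicular emission, 525/598 nm; Compound: 8.92 µM, single dose; Benchmarks: full inhibition S159A mutant plus DMSO, zero as sample-well median.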
HTRA1 conf: confirmation of human HTRA1 inhibitors; recombinant HTRA1, FP-rhodamine activity-based probe, fluorescence polarization; 1,600 compounds, 66% hits; shares compounds with HTRA1 inhibitor; inhibition, % at 5.96 µM; AID 540248;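 active = mean inhibition over three repeats above a set limit taken from the earlier primary screen, cut at about 37% in these data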;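 also: 0% = HTRA1 with DMSO and 100% = wells lacking HTRA1; inhibitors block probe binding so polarization drops and inhibition rises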
rCAG bind conf: r(CAG) RNA repeat binding, confirmation; shares compounds with rCAG RNA binder; 4,300 compounds, 70% hits; TO-PRO-1 dye displacement fluorescence; inhibition, % at 3 µM;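 active = inhibition above a per-plate cutoff, the mean inhibition of sample wells plus 3 SD, cut at about 35% in these data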;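 also: loss of TO-PRO-1 fluorescence as compound displaces dye from 1x1 AA loop RNA; 0% = DMSO only wells and 100% = 100 µM mitoxantrone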
dCAG dye counter: DNA CAG dye complex inhibition counter-screen; shares compounds with rCAG RNA binder; d(CAG) DNA oligo TO-PRO-1 dye displacement, fluorescence; inhibition, % at 3 µM; 4,300 compounds, 94% hits; AID 652068;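 active = inhibition above its plate's cutoff, the mean test-well inhibition plus 3 SD, cut at about 4.8% in these data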;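 also: 0% = DNA dye mix with DMSO and 100% = 100 µM mitoxantrone; hits displace the dye from DNA and so lower well fluorescence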
PRMT1 inh conf: PRMT1 (human) inhibition, FP confirmation | shares compounds with PRMT1 inh | recombinant His-PRMT1, activity-based probe fluorescence polarization | inhibition, % at 2.79 µM | 3,300 compounds, 42% hits | AID 687036;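 active = mean inhibition across replicates above the hit cutoff derived for the earlier primary screen, cut at about 22% in these data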
mABHD4 conf: confirmation of mouse ABHD4 inhibitors. shares compounds with ABHD4 inh. purified mABHD4, FP-Rh probe fluorescence polarization. inhibition, % at 8.92 µM. 1,800 compounds, 55% hits. AID 720658;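 active = mean inhibition across replicates above the hit cutoff set in the primary screen, cut at about 30% in these data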;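 also: 0% = wild-type ABHD4 with DMSO and 100% = catalytically dead S159A mutant with DMSO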
IN multimer act: counter-screen for LEDGF/p75 integration inhibitors: HIV-1 integrase multimerization activators | shares compounds with LEDGF integ inh | TR-FRET HIV-1 integrase multimerization, biochemical | activation, % at 7.7 µM | 2,000 compounds, 17% hits; in the data active = activation above about 8.9%
TRFRET interf: counter-screen for LEDGF/p75 integration inhibitors: TR-FRET optical interference; shares compounds with LEDGF integ inh; TR-FRET optical interference counterscreen, HIV-1 IN multimerization; inhibition, % at 7.7 µM; 2,000 tested, under 10 active;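 active = inhibition above the mean over all tested compounds plus 3 SD, which no compound reached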;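 also: 0% = integrase with antibodies and DMSO and 100% = antibodies without integrase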
IN-LEDGF confirm: confirmation of HIV-1 LEDGF/p75-dependent integration inhibitors. shares compounds with LEDGF integ inh. TR-FRET LEDGF/p75-dependent HIV-1 integration, biochemical. inhibition, % at 3.7 µM. 2,000 compounds, 36% hits. AID 1053136; in the data active = inhibition above about 14%
* marks the source's active call; other numbers are inactive results; · = no result shown.

SMILES	rCAG RNA binder	DAGLB inhibitor	HTRA1 inhibitor	PRMT1 inh	LEDGF integ inh	ABHD4 inh	HTRA1 conf	mABHD4 conf	IN multimer act	TRFRET interf	IN-LEDGF confirm	others
O=C1C=C(NCCc2cc(Br)c(O)c(Br)c2)C(=O)c2ncccc21	11.9	5.5	53.1*	12.7	27.8*	47.7*	42.8*	50.9*	15.7*	-55.6	75.4*
O=[N+]([O-])c1cc(Br)c(O)c(C=Nc2ccc(N3CCOCC3)cc2)c1	24.0	11.0	40.3*	9.1	25.5*	45.5*	0.5	6.7	8.9*	-31.8	15.0*
FC(F)(F)c1cccc(NC(=S)NCc2ccccn2)c1	-1.2	1.3	2.2	1.8	-0.1	0.2	·	·	·	·	·
COc1cc(CNc2ccc3[nH]c(=O)[nH]c3c2)ccc1OCc1ccc(F)cc1	3.0	2.9	6.9	12.3	0.4	16.8	·	·	·	·	·
NS(=O)(=O)c1ccc(C(=O)Nc2ccc(-c3nc4cccnc4s3)cc2)cc1	1.1	2.9	4.0	-4.3	3.1	-2.8	·	·	·	·	·
CC(C)(C)c1ccc(OCC(=O)NNC(=O)Nc2ccccc2)cc1	-1.4	-4.4	3.5	-2.7	-1.4	6.5	·	·	·	·	·
O=C(Cc1cnn(-c2ccccc2)c1)c1ccc(O)c(O)c1O	34.0	9.1	68.7*	39.4*	22.1*	24.3	93.6*	·	10.2*	-36.4	17.6*
O=C(O)c1ccc(NC2=C/C(=N/S(=O)(=O)c3cccs3)c3ccccc3C2=O)cc1	16.7	4.7	41.9*	0.9	30.8*	36.9*	45.5*	78.4*	9.1*	-32.4	75.1*
O=P(c1ccccc1)(c1ccccc1)C(c1ccccn1)P(=O)(c1ccccc1)c1ccccc1	-10.1	·	·	2.3	-3.5	9.5	·	·	·	·	·
CCNc1ccc(Br)cc(C(=O)/C=C/c2ccc3c(c2)OCO3)c1=O	38.8*	15.1	52.0*	38.0*	23.0*	38.1*	27.1	45.5*	1.2	-5.8	41.5*	rCAG bind conf=35.9*;dCAG dye counter=17.5*
O=C(Nc1ccc2c(c1)OCO2)OC1CC2CC1[C@H]1CCCCN1[C@H]2Cc1ccccc1 (some centres not stated)	0.9	·	·	-3.2	-3.7	-7.1	·	·	·	·	·
CCCCn1c(=O)[nH]c2nc3cc(N)ccc3nc2c1=O	-257.8	-89.7	42.1*	149.2*	16.9*	67.5*	37.0*	43.5*	4.0	-19.8	8.6	PRMT1 inh conf=143.2*
Cc1cc(O)c(C=Nc2ccc(N3CCOCC3)cc2)c(C)c1Cl	0.1	0.9	7.7	6.3	13.3	10.8	·	·	·	·	·
COc1ccc(/C=N\NC(=O)c2cc(O)c(O)c(O)c2)cc1CN1CCN(c2ccc(F)cc2)CC1	41.4*	14.4	82.6*	6.9	19.6*	28.5	77.5*	·	37.4*	-188.1	38.4*	rCAG bind conf=44.8*;dCAG dye counter=19.9*
COc1ccc(OC)c(S(=O)(=O)N2CCC(C(=O)Nc3ccc(C)c(C)c3)CC2)c1	-1.0	-4.7	-21.4	3.9	-2.0	-9.6	·	·	·	·	·
CN=c1scc(-c2cccs2)n1/N=C/c1ccc(O)c(O)c1O	60.7*	12.5	81.6*	40.0*	27.6*	55.5*	73.1*	73.6*	5.0	-25.1	42.0*	rCAG bind conf=54.4*;dCAG dye counter=25.3*;PRMT1 inh conf=38.2*
O=C(O)c1cccc2cccc(-c3c4ccc(=O)c(O)c-4oc4c(O)c(O)ccc34)c12	91.8*	3.6	50.1*	32.2*	89.7*	47.8*	50.0*	·	70.8*	-356.4	93.4*
CN=c1scc(C)n1/N=C/c1ccc(O)c(O)c1O	21.9	4.0	39.3*	26.1*	57.1*	40.5*	60.2*	24.0	33.4*	-168.4	39.7*
CC(=O)NS(=O)(=O)c1ccc(N2C(=O)CC(Sc3nccc(C)n3)C2=O)cc1 (configuration not stated)	-0.3	-0.2	3.3	-0.6	1.5	1.5	·	·	·	·	·
Oc1ccc(-c2csc(Nc3ncccn3)n2)cc1O	32.0	6.5	54.0*	8.9	16.5*	13.6	59.3*	·	26.5*	-133.6	6.4
O=C(NNS(=O)(=O)c1ccc([N+](=O)[O-])cc1)c1ccccc1	0.1	1.8	0.2	-1.8	-1.7	-1.8	·	·	·	·	·
O=c1c(O)c(-c2ccc(O)c(O)c2)oc2cc(O)ccc12	13.2	-1.8	39.2*	3.8	78.6*	27.1	35.2	·	39.3*	-197.9	92.3*
Nc1ccc(S(=O)(=O)O)cn1	1.4	-0.8	1.0	-0.7	-4.8	-2.3	·	·	·	·	·
Nc1ccc(Nc2ccccc2)c(S(=O)(=O)O)c1	32.0	4.0	57.6*	37.1*	18.7*	63.0*	15.0	43.9*	10.5*	-52.8	10.7	PRMT1 inh conf=13.1
COc1ccc(-c2nnc(SCc3cccc(F)c3)n2-c2ccccc2)cc1	2.8	·	·	-5.5	2.1	-0.2	·	·	·	·	·
Cc1ccc(Nc2ccc(N)cc2S(=O)(=O)O)cc1	35.6*	9.5	80.1*	33.4*	19.3*	65.0*	21.3	17.6	10.1*	-36.0	2.2	rCAG bind conf=26.3;dCAG dye counter=7.2*;PRMT1 inh conf=8.9
NNC(=O)c1cc(O)c(O)c(O)c1	9.6	1.2	79.2*	18.3	61.0*	36.2*	20.8	5.7	39.0*	-196.7	62.7*
COc1ccc(-c2c(-c3cc(OC)cc(OC)c3)n(C)c3ccc(Br)cc23)cc1	3.0	-1.9	-0.5	-2.0	1.5	5.4	·	·	·	·	·
